Experimental data gathered from unrelated publications.
Each line is one published result; the experiments were not run side by side.
PROC: Vitamin K-dependent protein C (PROC, Homo sapiens, UniProt P04070)
PFF0160c E182D: Dihydroorotate dehydrogenase (quinone), mitochondrial (PFF0160c, Plasmodium falciparum, UniProt Q08210, E182D)
PFF0160c: Dihydroorotate dehydrogenase (quinone), mitochondrial (PFF0160c, Plasmodium falciparum, UniProt Q08210)
OPRK1: Kappa-type opioid receptor (OPRK1, Homo sapiens, UniProt P41145)

Compound | target | read-out | action | method | IC50 [nM]
CC(C)C[C@@H]1C(=O)N[C@H]([C@@H](C)O)C(=O)N[C@H](C)[C@@H](C)C(=O)O[C@@H](Cc2ccccc2)C(=O)N(C)[C@@H](C(C)C)C(=O)N2CCC[C@H]2C(=O)N(C)[C@H](Cc2ccccc2)C2=N[C@@H](CS2)C(=O)N[C@H](C)C2=N[C@@H](CS2)C(=O)N1C | PROC | enzyme activity | inhibitor | – | 66600
CCc1ccccc1N=C1c2c(cccc2[N+](=O)[O-])C(=O)C1C(C)=O (stereo not drawn) | PFF0160c E182D | enzyme activity | inhibitor | absorbance | 384
Cc1nc(Nc2ccc(C(F)(F)F)nc2)c2c(C)noc2n1 | PFF0160c | enzyme activity | inhibitor | absorbance | 150
Cc1cc(Nc2ccc(C)c(Cl)c2)n2nc(C(F)(F)F)nc2n1 | PFF0160c | enzyme activity | inhibitor | absorbance | 29.1
COc1cc(Nc2ncc(F)c(Nc3ccc4c(n3)NC(=O)C(C)(C)O4)n2)cc(OC)c1OC | cGMP-specific 3',5'-cyclic phosphodiesterase (PDE5A, Homo sapiens, UniProt O76074) | enzyme activity | inhibitor | – | 316
CNC(=O)[C@H](C)NC(=O)c1[nH]cc(Cc2ccc(C(F)(F)F)nc2)c1C | PFF0160c | enzyme activity | inhibitor | absorbance | 39000
O=S(=O)(O)c1nc2ccccc2[nH]1 | racE (Bacillus subtilis, UniProt P94556, N75L) | enzyme activity | inhibitor | absorbance | 198000
Cc1nc(Nc2ccc(S(F)(F)(F)(F)F)cc2)c2c(C(F)(F)F)noc2n1 | PFF0160c | enzyme activity | inhibitor | absorbance | 43
Cc1c(Cc2ccc(C(F)(F)F)nc2)c[nH]c1C(=O)NC(C)c1nc[nH]n1 (stereo not drawn) | PFF0160c | enzyme activity | inhibitor | absorbance | > 100000
Cc1nc(NC2Cc3cc(F)c(F)cc3C2)c2c(C(F)(F)F)noc2n1 | PFF0160c | enzyme activity | inhibitor | absorbance | 22
Cc1c(C2(c3ccc(C(F)F)nc3)CC2)c[nH]c1C(=O)NC(C)c1nc[nH]n1 (stereo not drawn) | PFF0160c | enzyme activity | inhibitor | absorbance | > 30000
Cc1nc(Nc2ccc(C(F)(F)F)cc2)c2c(C)noc2n1 | PFF0160c | enzyme activity | inhibitor | absorbance | 68
CCc1nc2nc(C)cc(Nc3ccc4c(c3)OCCO4)n2n1 | PFF0160c | enzyme activity | inhibitor | absorbance | 492
Cc1nc(NC2CCc3cc(Cl)ccc3C2)c2c(C)noc2n1 (stereo not drawn) | PFF0160c | enzyme activity | inhibitor | absorbance | 120
Cc1cc(C(C)NC(=O)c2[nH]cc(-c3n[nH]c4cc(C(F)(F)F)ccc34)c2C)no1 (stereo not drawn) | PFF0160c | enzyme activity | inhibitor | absorbance | > 100000
Cc1nc(NC2CCc3ccc(Cl)cc3C2)c2c(C)noc2n1 (stereo not drawn) | PFF0160c | enzyme activity | inhibitor | absorbance | 17
Cc1c(Cc2ccc(C(F)(F)F)nc2)c[nH]c1C(=O)NC(C)c1cc(C(N)=O)[nH]n1 (stereo not drawn) | PFF0160c | enzyme activity | inhibitor | absorbance | 350
CC(c1ccc(Cl)c(Cl)c1)c1nn2c(-c3ccccc3F)nnc2s1 (stereo not drawn) | PFF0160c | enzyme activity | inhibitor | absorbance | 541
CC(CCc1ccccc1)NC(C)C(O)c1ccc(O)cc1 (stereo not drawn) | OPRK1 | ligand displacement | – | radioligand | 4980
CC(=O)c1c(Nc2c(C)cc(C)cc2C)oc(C)cc1=O | PFF0160c E182D | enzyme activity | inhibitor | absorbance | 659
CC[C@H]1NC(=O)[C@@H]2CSC(=N2)[C@@H](Cc2ccccc2)N(C)C(=O)[C@@H]2CCCN2C(=O)[C@H](C(C)C)N(C)C(=O)[C@H](Cc2ccccc2)OC(=O)[C@H](C)[C@@H](C)NC(=O)[C@@H]([C@@H](C)O)NC(=O)[C@@H](CC(C)C)N(C)C(=O)[C@@H]2CSC1=N2 | PROC | enzyme activity | inhibitor | – | 79000
COc1ccc(C(=O)NCC(C)(C)c2nc(-c3ccc(Cl)c(O)c3)c(-c3ccncc3)[nH]2)cc1OCCN(C(C)C)C(C)C | PFF0160c | enzyme activity | inhibitor | absorbance | > 10000
Cc1ccc(O)c([C@H](CCN(C(C)C)C(C)C)c2ccccc2)c1 | OPRK1 | ligand displacement | – | radioligand | 6710
COc1ccccc1C1CN(CCNC(=O)c2nc(C)c[nH]2)Cc2ccccc2O1 (stereo not drawn) | PFF0160c | enzyme activity | inhibitor | absorbance | 3010
Cc1nc(C(C)NC(=O)c2[nH]cc(Cc3ccc(C(F)(F)F)nc3)c2C)c[nH]1 (stereo not drawn) | PFF0160c | enzyme activity | inhibitor | absorbance | 1300
CN(C)S(=O)(=O)c1ccc(Sc2ccccc2)c(C(=O)N2CCCC(C(N)=O)C2)c1 (stereo not drawn) | PFF0160c | enzyme activity | inhibitor | absorbance | 3670
Cc1c(Cc2ccc(F)c(F)c2)c[nH]c1C(=O)NC(C)c1nc[nH]n1 (stereo not drawn) | PFF0160c | enzyme activity | inhibitor | absorbance | > 100000
